The structures appear in SMILES notation.

Series [1] concerns Enterococcus faecium. Nature of the series: Synergistic antibacterial activity against vancomycin-resistant Enterococcus faecium OEF65 assessed as fractional inhibitory concentration index measured after 24 hrs in presence of curcumin by checkerboard assay. It is filed as functional. In a few lines: (§1)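 FICI was derived from checkerboard MICs. Synergy was defined as FICI ≤ 0.5 and additive as FICI > 0.5−4.0. Where an MIC was not reached, the dilution above the maximum dose was used in the FICI calculation. Experiments were run in triplicate and reported as means.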

Series [2] relates to Acinetobacter baumannii. Nature of the series: Antibacterial activity against Acinetobacter baumannii NCTC 19606 assessed as log reduction in colony forming units at MIC measured after 6 hrs by time kill assay. The series is classed as functional. In a few lines: (§2)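 Time-kill in Mueller-Hinton 2 broth. Inoculum was a 1/1000 dilution of a 16 h overnight culture, about 10^6 CFU/mL, 10 mL per tube. Arms were each agent alone at ×1 MIC, or the combination at ×1 MIC plus ×0.5 MIC partner. Incubated at 37 °C with continuous agitation for 24 h. Samples taken at 0, 2, 4, 6 and 24 h, serially diluted and plated on IsoSensitest agar for CFU counts.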

The subject of series [3] is HaCaT. Nature of the series: Cytotoxicity against human HaCaT cells at 6.1 uM measured after 4 hrs by CyTox 96 nonradioactive assay relative to control. It is filed as cell-based.
The subject of series [4] is Enterococcus faecium. Nature of the series: Synergistic antibacterial activity against vancomycin-resistant Enterococcus faecium OEF42 assessed as fractional inhibitory concentration index measured after 24 hrs in presence of curcumin by checkerboard assay. The series is classed as functional. The procedure, abridged: as §1
Series [5] deals with Acinetobacter baumannii. Nature of the series: Antibacterial activity against Acinetobacter baumannii AB14 harboring OXA-23 clone 1 assessed as reduction in bacterial growth incubated for 24 hrs in presence of curcumin. It is filed as functional.
The test system of series [6] is Escherichia coli. Nature of the series: Antibacterial activity against Escherichia coli EC204 harboring NDM-1 assessed as reduction in bacterial growth incubated for 24 hrs in presence of curcumin. The series is classed as functional.
The test system of series [7] is Staphylococcus aureus. Nature of the series: Antibacterial activity against Staphylococcus aureus ATCC 25923 assessed as reduction in bacterial growth incubated for 24 hrs in presence of curcumin. It is filed as functional.
The test system of series [8] is Pseudomonas aeruginosa. Nature of the series: Synergistic antibacterial activity against Pseudomonas aeruginosa PA30 harboring VIM-2 assessed as fractional inhibitory concentration index measured after 24 hrs in presence of curcumin by checkerboard assay. The series is classed as functional. In a few lines: as §1
The test system of series [9] is Stenotrophomonas maltophilia. Nature of the series: Antibacterial activity against Stenotrophomonas maltophilia NCTC 10258 assessed as reduction in bacterial growth incubated for 24 hrs in presence of curcumin. It is filed as functional.
Series [10] concerns Escherichia coli. Nature of the series: Antibacterial activity against Escherichia coli NCTC 12241 assessed as reduction in bacterial growth incubated for 24 hrs in presence of curcumin. The series is classed as functional.
Series [11] relates to Pseudomonas aeruginosa. Nature of the series: Potentiation of polymyxin B-induced antibacterial activity against Pseudomonas aeruginosa PA14 assessed as fold reduction in polymyxin B MIC measured after 24 hrs in presence of polymyxin B by checkerboard assay. It is filed as functional.
Series [12] relates to HaCaT. Nature of the series: Cytotoxicity against human HaCaT cells at 43.4 uM measured after 4 hrs in presence of 1.5 uM polymyxin B by CyTox 96 nonradioactive assay relative to control. It is filed as cell-based.
Series [13] has as its system Staphylococcus aureus. Nature of the series: Antibacterial activity against Staphylococcus aureus ATCC 25923 assessed as reduction in bacterial growth incubated for 24 hrs in presence of polymyxin B. It is filed as functional.
For series [14], the system named is Acinetobacter baumannii. Nature of the series: Antibacterial activity against Acinetobacter baumannii AB14 harboring OXA-23 clone 1 assessed as reduction in bacterial growth incubated for 24 hrs in presence of polymyxin B. The series is classed as functional.
The test system of series [15] is Stenotrophomonas maltophilia. Nature of the series: Potentiation of polymyxin B-induced antibacterial activity against Stenotrophomonas maltophilia SMS01 assessed as fold reduction in polymyxin B MIC measured after 24 hrs in presence of polymyxin B by checkerboard assay. The series is classed as functional.
Series [16] has as its system Stenotrophomonas maltophilia. Nature of the series: Bactericidal activity against Stenotrophomonas maltophilia NCTC […] assessed as log reduction in colony forming units at 0.5 fold MIC measured after 24 hrs in presence of polymyxin B at MIC by time kill assay. It is filed as functional. In a few lines: as §2
Series [17] concerns Acinetobacter baumannii. Nature of the series: Bactericidal activity against Acinetobacter baumannii NCTC 19606 assessed as log reduction in colony forming units at 0.5 fold MIC measured after 24 hrs in presence of polymyxin B at MIC by time kill assay. The series is classed as functional. The procedure, abridged:
as §2

Series [18] concerns Enterococcus faecalis. Nature of the series: Potentiation of polymyxin B-induced antibacterial activity against Enterococcus faecalis ATCC 29212 assessed as fold reduction in polymyxin B MIC measured after 24 hrs in presence of polymyxin B by checkerboard assay.
Series [19] has as its system Pseudomonas aeruginosa. Nature of the series: Antibacterial activity against Pseudomonas aeruginosa ATCC 27853 assessed as reduction in bacterial growth incubated for 24 hrs in presence of polymyxin B. The series is classed as functional.
The subject of series [20] is HaCaT. Nature of the series: Cytotoxicity against human HaCaT cells at 174 uM measured after 4 hrs by CyTox 96 nonradioactive assay relative to control. The series is classed as cell-based.
The subject of series [21] is Pseudomonas aeruginosa. Nature of the series: Antibacterial activity against Pseudomonas aeruginosa ATCC 27853 assessed as log reduction in colony forming units at 0.5 fold MIC measured after 24 hrs by time kill assay. It is filed as functional. The settings on record: in the assay text read “1 fold MIC” for “0.5 fold MIC”. The procedure, abridged:
as §2

For series [22], the system named is Escherichia coli. Nature of the series: Potentiation of polymyxin B-induced antibacterial activity against Escherichia coli EC204 harboring NDM-1 assessed as fold reduction in polymyxin B MIC measured after 24 hrs in presence of polymyxin B by checkerboard assay. It is filed as functional.
For series [23], the system named is Streptococcus pyogenes. Nature of the series: Antibacterial activity against Streptococcus pyogenes SPY2 assessed as reduction in bacterial growth incubated for 24 hrs in presence of polymyxin B. It is filed as functional.
In series [24] the test system is Pseudomonas aeruginosa. Nature of the series: Bactericidal activity against Pseudomonas aeruginosa ATCC 27853 assessed as log reduction in colony forming units at 0.5 fold MIC measured after 24 hrs in presence of polymyxin B at MIC by time kill assay. The series is classed as functional. The procedure, abridged:
as §2

In series [25] the test system is Stenotrophomonas maltophilia. Nature of the series: Antibacterial activity against Stenotrophomonas maltophilia NCTC 10258 assessed as reduction in bacterial growth incubated for 24 hrs in presence of polymyxin B. It is filed as functional.
Series [26] deals with Enterococcus faecium. Nature of the series: Potentiation of polymyxin B-induced antibacterial activity against vancomycin-resistant Enterococcus faecium OEF65 assessed as fold reduction in polymyxin B MIC measured after 24 hrs in presence of polymyxin B by checkerboard assay. It is filed as functional.
In series [27] the test system is Streptococcus pyogenes. Nature of the series: Antibacterial activity against Streptococcus pyogenes SPY3 assessed as reduction in bacterial growth incubated for 24 hrs in presence of polymyxin B. It is filed as functional.

For `CC[C@H](C)CCCCC(=O)N[C@@H](CCN)C(=O)N[C@H](C(=O)N[C@@H](CCN)C(=O)N[C@H]1CCNC(=O)[C@H]([C@@H](C)O)NC(=O)[C@H](CCN)NC(=O)[C@H](CCN)NC(=O)[C@H](CC(C)C)NC(=O)[C@@H](Cc2ccccc2)NC(=O)[C@H](CCN)NC1=O)[C@@H](C)O.O=S(=O)(O)O`, the “fractional inhibitory concentration index (FICI)” value in series [1] is listed as 0.281; in series [4], 0.094; in series [8], 0.563. The Activity is given as 2 log10CFU/ml in series [2] and 2% in series [3]. In addition, the MIC – broadly, the lowest concentration that inhibits growth of the organism – in series [5] turned out to be 0.024 µM; in series [6] it was 0.024 µM; in series [7], 6.1 µM; in series [9], 0.008 µM; in series [10], 0.024 µM.
As to `COc1cc(/C=C/C(=O)CC(=O)/C=C/c2ccc(O)c(OC)c2)ccc1O` [CURCUMIN], the “fold change (FC)” value in series [11], in [15], in series [18], in series [22] and in series [26] was 3 each time. Moreover, the Activity in series [12] is recorded as 22%; in series [16], over 3 log10CFU/ml; in series [17] it was over 3 log10CFU/ml; in series [20], 34%; in series [21], 2 log10CFU/ml; in series [24], over 3 log10CFU/ml. Besides, the MIC in series [13] was determined as 87 µM; in series [14], 174 µM; in series [19], 174 µM; in series [23] it was 22 µM; in series [25] it was 22 µM; in series [27] it was 43 µM.

The values above are taken from ChEMBL document CHEMBL4715738, “In Vitro Antibacterial Activity of Curcumin-Polymyxin B Combinations against Multidrug-Resistant Bacteria Associated with Traumatic Wound Infections” (J Nat Prod, 2016).
